Data published in the EternaBench riboswitch data.

Tested on: MS2 coat protein
Assay: apparent Kd, MS2 coat protein; higher = weaker binding; RNA-MaP array; FMN 200 µM where present
In short: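 On Illumina sequencing-chip clusters, designs were transcribed by stalled E. coli RNA polymerase and titrated with SNAP-549-labelled MS2 coat protein (0.7 or 1.5 nM, doubling to 3 µM), without and then with constant ligand, in 100 mM Tris-HCl pH 7.5, 80 mM KCl, 4 mM MgCl2, BSA, DTT, yeast tRNA and Tween-20. Apparent Kd is the median of filtered per-cluster curve fits to green signal normalised to red-channel RNA signal and control-cluster median Fmax.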

[1] = designed as: ON switch for flavin mononucleotide, no ligand
[2] = ligand present: flavin mononucleotide, designed as: ON switch for flavin mononucleotide
[3] = designed as: OFF switch for flavin mononucleotide, no ligand
[4] = ligand present: flavin mononucleotide, designed as: OFF switch for flavin mononucleotide

Row | Sequence | apparent Kd [1] | apparent Kd [2] | apparent Kd [3] | apparent Kd [4]
1 | AUUAACUACAUAGGAUAUUGUUACAUGAGGAUCACCCAUGUUAUAUGGGAACUAGGAAUAUUUGUCAAGAAGGAUGUGGUUACA | 232 nM | 33 nM |  | 
2 | UGAUAGCACAGAGGAUAUGCGUAGAGUUAUCACUACAUGAGGAUCACCCAUGUAGAAGGCUGUGCUAUCUAAGUCGGAAACGAC |  |  | 5.89 nM | 6.17 nM
3 | CAGUGCAAUGUAGGAUAUGCUCAGGAUAACUGAGCAGAAGGACAUGAGGAUCACCCAUGUACUAUGAAAGAUAAUAAAGCACUG |  |  | 14.1 nM | 18.3 nM
4 | GGACGUCACAUGAACAUGAGGAUCACCCAUGUGAAAACACAUGAGGAUAUGGAUCCUAAUUGGAUCCAGAAGGCAUGGACGUCC | 476 nM | 27.2 nM |  | 
5 | UCUCGACAUGAGGAUCACCCAUGUCAGGAUAUUGUAUUAGAGGUUUUUUACCUUAUAACAAGAAGGGAUGUGUG |  |  | 22.9 nM | 26.8 nM
6 | GUAACGCUUGACAUGAGGAUCACCCAUGUUAGAUUGUUAUGUCAGGAUAUAGUCUAGAAACUAGACUAGAAGGGAUAUGUUACU | 69.6 nM | 29.4 nM |  | 
7 | GGAGCCGGCACUGAGGAUAUUCAUAUUAAAACAUGAGGAUCACCCAUGUAGGCCAGAAGGCCUUGGGAGAAGGCGGGUCGGCCCG | 531 nM | 35.3 nM |  | 
8 | AGAUAGUUAUAACGCCAUCCCUACAUGAGGAUCACCCAUGUGCAGGAUAUAGGCUUGAAGCAAACCUAGAAGGGCACAGGUUGA |  |  | 15.8 nM | 35.9 nM
9 | GUCGCUAGAGGAUAUACAAUGGUAUAUGAUCCUAGUGACAUACAUGAGGAUCACCCAUGUAGAAGGCUAGUAAU |  |  | 24.2 nM | 21.7 nM
10 | CAUCAGUGUUAAGGAUAUGGCAGCGGAAGCGCACCAGAAGGUAGCACAUGAGGAUCACCCAUGUGUUCUGGCUUGAGCGUGAUC |  |  | 36.5 nM | 75.2 nM
11 | CGUGCGUCGACAGGAUAUACAGAUUGGCUCCGGUACAUGAGGAUCACCCAUGUAGAAGGGUCACGCACGGAUAGUUCGAUAUUA |  |  | 9.36 nM | 43.1 nM
12 | UUUACAUGAGGAUCACCCAUGUAUAGAACGGUUCAUUAAAGUGAGGAUAUACGAAAUUUAAAAUCGUAGAAGGCACUGGGUACA | 17 nM | 19.1 nM |  | 
13 | GUGUUACAUGAGGAUCACCCAUGUUGUUGUAGAUAAGGAUAUAUGGGAACGAGAGAAAUAAUAGAAGGUAUUAGGC | 71.2 nM | 67.7 nM |  | 
14 | AUCAGCUCGUCAGGAUAUACGUCACUGCGUCAACAGUGUGGUAAGAUCACAUGAGGAUCACCCAUGUAGAAGGGACGAGCUGAU |  |  | 14.6 nM | 266 nM
15 | GGAUCGAAUGUCAGGAUAUACCACUGGAUACAGUGGUAGAAGGGACAUGAGGAUCACCCAUGUGUUAUCGAUCC |  |  | 40.4 nM | 114 nM
16 | UAAUAAUAAUAAUAGCAGAUUACAUGAGGAUCACCCAUGUAUAAGGAUAUCGUCAGGAAUACUGACGAGAAGGUAUACAACUGC |  |  | 18.9 nM | 25.7 nM
17 | CUCAUUAACAUGAGGAUCACCCAUGUUGGCCAGUCUCACACCAGAAGGCCCGUUGAGCACAGCAGGGAGGAUAUGGGUGACAUA | 309 nM | 211 nM |  | 
18 | UAGAGAGGAAGCGAGGAUAUCGUGUGAGGAACAUGAGGAUCACCCAUGUGUGAUGUUGAGAGAGACGAGAAGGCGCAGGAAAUUA | 205 nM | 72.6 nM |  | 
19 | GCAUGGGCCGUCAGGAUAUAGGCGCCGUGAAGGUAUUAGAAGGGACAUGAGGAUCACCCAUGUAUGAGAAAAGA |  |  | 36.7 nM | 42.7 nM
20 | CCACGUCACAUGAACAUGAGGAUCACCCAUGUAAAUUCUCAUGAGGAUAUGGAUCCUAAUUGGAUCCAGAAGGCGUGGACGUGG | 1070 nM | 461 nM |  | 
21 | UCUUUACAUGAGGAUCACCCAUGUGAGGAUAUGGAUUCGCUGGCCGUAGCCAGUGGAUCCAGAAGGCGCAUGAU |  |  | 26.6 nM | 48 nM
22 | CACGUCCUCACAGGAUAUGCUGGACUUUGUCCAGCAGAAGGGUGAAACAUGAGGAUCACCCAUGUUAGGACGUGUAUAUUUAAU | 86.7 nM | 625 nM |  | 
23 | GUACUGUAGUGAGGAUAUACGAGUACGAUAGUACGGCGAUCCAUAUAUACAUGAGGAUCACCCAUGUAGAAGGCACUUCAGUAC |  |  | 8.66 nM | 109 nM
24 | ACGUUUUUUGAGGAUAUGCGACGUUUUUUCGUCGUAGAAGGCGAUACAUGAGGAUCACCCAUGUUUAUGGGCAU |  |  | 126 nM | 174 nM
25 | GAUACACAUGAGGAUCACCCAUGUGAGGAUAUGCGUACGUUGUCCGUAGGCGACGUGCGCAGAAGGCGCUUGGU |  |  | 72.2 nM | 75 nM
26 | GCCAUCGCAUGAGGAUAUGCUCGGGUUUCCCGAGCAGAAGGCAUGUCAAAAGACAUGAGGAUCACCCAUGUAGUUAAGAUGGCA | 122 nM | 8.11 nM |  | 
27 | GUGCAUGUGCGAACUAACCCACAUGAGGAUCACCCAUGUAGGAGAAGGGUCCGGAGGUGCCGUGGACAGGAUAUCCUACGCCUG |  |  | 23.2 nM | 30.9 nM
28 | AUGUUAUUCUGAGGAUAUUGUUUAUUCUUCUCACAUGAGGAUCACCCAUGUUUCCGUGUUUACCGCAAGAAGGCAGUUUUGUUU |  |  | 29.9 nM | 27.5 nM

Row | Sequence | apparent Kd [1] | apparent Kd [2] | apparent Kd [3] | apparent Kd [4]
29 | GGUUAUUGCAAGGAUAUGCUAUUAUUUUAUUUUGCAGAAGGUGCAACAUGAGGAUCACCCAUGUUGGAGGGUUU |  |  | 21.5 nM | 41.1 nM
30 | AAGUUAUUAGGAUAUACUUGUGCGAACCAAACGUUGAUAUUACAUGAGGAUCACCCAUGUAGAAGGAAUAAAAA |  |  | 35.7 nM | 25.1 nM
31 | CGAUGACACAGUCAUCCAAUACGAACAUGAGGAUCACCCAUGUAGGAUAUGCUACUCAAAGAGUAGCAGAAGGACAUGUGCCUU |  |  | 38.4 nM | 159 nM
32 | AAGCGAAAGCUAAAAUAUCUAUCAGAGGAUAUUUAUGAUACAUGAGGAUCACCCAUGUGGCACUGGGAGAAGGCUGAUAGAUAA | 11.6 nM | 6.15 nM |  | 
33 | CAGGUAGACUGAGGAUAUACAAUAAGACCUAGUCUAUCUAGGUCACUCACAUGAGGAUCACCCAUGUAGAAGGCAGUCUGCCUG |  |  | 21.8 nM | 79.7 nM
34 | CCAUCAGCGAACGAUACGAUUGGACAUGAGGAUCACCCAUGUAGAAGGACAGGAGAAUAACGGCUGUAGGAUAUACAUUUAGUG |  |  | 58.4 nM | 40.6 nM
35 | UCCGUGGCAUCUCGCGCGUGUCCACAUGAGGAUCACCCAUGUCAGGAUAUACGGAAUGUCGUUCCGUAGAAGGGACAAGGGCUG |  |  | 172 nM | 108 nM
36 | UCAUGGUAGCAGGAUAUGCUUGUUUUUUUUUUUGCAGAAGGGCUUACAUGAGGAUCACCCAUGUGAGAGGUCUA |  |  | 14.5 nM | 21.6 nM
37 | GCCUUAUCUGUCAGGAUAUACAAUUUUUUUUUUUUGUAGAAGGGACAUGAGGAUCACCCAUGUACAUUACAUUG |  |  | 34 nM | 57.9 nM
38 | GCGGUACAUGAGGAUCACCCAUGUCAGGAUAUCCGCUGUUUGUCGAUUGGCGGGCGGUGGAGAAGGGACCUCGC |  |  | 80.4 nM | 81.6 nM
39 | AGUAAGAUGCAGAAGGUGCCAGCGAGAGCUGCACAUGAGGAUCACCCAUGUUGUCGGUGACGACGCAAGGAUAUGCAUCUUACA | 24.5 nM | 6.87 nM |  | 
40 | GAUCCUCGCGGAGGAUAUAUAAGUGGAUCACCCAUAGAAGGCCGAACAUGAGGAUCACCCAUGUGGAACAGGAUCACCGUUGUU | 79 nM | 77 nM |  | 
41 | GUGCCUAACUAGAAGGCAGCAUGCAAAGCAUUCUGAGGAUAUGGGUUCCGGAAACGGACAUGAGGAUCACCCAUGUGGCACAAA | 482 nM | 34.7 nM |  | 
42 | GUUUAGUGAGGAUAUGUGGCAUCGCCCGAGCGCGGUCGGCUACAGAAGGCACAUGAGGAUCACCCAUGUUUCUC |  |  | 38.6 nM | 585 nM
43 | AUCAGCCCGUCAGGAUAUACGUCACUGCGUCAGCAGUGUGGUAAGAUCACAUGAGGAUCACCCAUGUAGAAGGGACGAGCUGAU |  |  | 14.2 nM | 261 nM
44 | AUGCGGUCAGGAUAUGCAUGGCGGGACUUGCGUCGUGGCGUGGAGAAGGGACAUGAGGAUCACCCAUGUGGAGC |  |  | 53.5 nM | 50.4 nM
45 | UGUUGUAUUACAGGAUAUCUAUGUUUUUUAUUUAGAGAAGGGUAUUCACAUGAGGAUCACCCAUGUAUAUACGAGGAAGUUGUG | 49 nM | 49 nM |  | 
46 | AGAAAGGCAGGAUAUACAUGAGGAUCACCCAUGUUAAGAGUGACGGAAACGUCACGAAGUAGAAGGGCCAAGAA |  |  | 21.1 nM | 18.7 nM
47 | UGAAAUCAUGUAGGAUAUGCAUGGCGAAGCUACGCAGAAGGACAUGAGGAUCACCCAUGUUCGAGGGUCUGAGUACAGAUCCAA |  |  | 25.2 nM | 162 nM
48 | GUUAUUAUUAGUUCAUACUAUAAGAUAGAAGGUGAUUUAUUGACAUGAGGAUCACCCAUGUAAUUCAAGGAUAUGUAGAUACUC | 374 nM | 248 nM |  | 
49 | GGUACUCAAAGAGUACCAAUACGAACAUGAGGAUCACCCAUGUAGGAUAUGCUAAAACCGGAGUAGCAGAAGGACAUGUGCCUA |  |  | 15.3 nM | 66.6 nM
50 | AAACUAGUAGAGGAUAUUCCAGGCAGUGUUUGAGAAGAAGGCUACACAUGAGGAUCACCCAUGUGGCCUGGUGG |  |  | 13.6 nM | 17.1 nM
51 | CUAAAUCAUGUAGGAUAUGCGUGGCGAAGCUAUGCAGAAGGACAUGAGGAUCACCCAUGUCUUUCUGUCUGCGUACAGACGGAA |  |  | 23.5 nM | 135 nM
52 | AUCAUGUAAGGAUAUCUUACAUGUGACUUCGGUCACUGUCAAGAGAAGGUACAUGAGGAUCACCCAUGUAUGAC |  |  | 14.7 nM | 19 nM
53 | CCGCCUCUAGUCAGGAUAUUUACGGAAGAGCACGAAGAGAAGGGACAUGAGGAUCACCCAUGUUUGAUCACGGC |  |  | 30.5 nM | 31.4 nM
54 | ACAUGAGGAUCACCCAUGUUAUUUGGGAAUUAAUUUAUUUGUAGAAGGAUGUUUUCUUGUUAGUCAUAGGAUAUACUAUUAAAU |  |  | 40.7 nM | 34.4 nM
55 | CGCUGUCACGCAGGAUAUGCAUUGGAUUCCAAUGCAGAAGGGCGAUUACAUGAGGAUCACCCAUGUGCUGACAGUGAAGAAGAG | 1300 nM | 65.9 nM |  | 
